# Source: ChEMBL document CHEMBL3603756, “Synthesis and apoptotic activity of new pyrazole derivatives in cancer cell lines” (2015)
# The source made the active and inactive calls. The calls are words filed in the database; no cut-off is given here.
# Legend:
# THP-1 [1] = experiment: Cytotoxicity against human THP1 cells assessed as cell viability at 12.5 ug/ml incubated for 24 hrs by MTS assay; assay type: functional; conditions: THP-1, 24 h, read-out: Activity
# Outline: (§1)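 Cells were held at 37 °C, 5% CO2 in humid air. HEp-2 (5 x 10³/well) and HCT-8 (7 x 10³/well) grew in DMEM + 10% heat-inactivated FBS and got compound (binary dilutions) 24 h after seeding. THP-1 (5 x 10³ cells, RPMI-1640 + 10% FBS) were added directly to the dilutions. Exposure lasted 24 h. MTS (CellTiter 96 AQueous One) read-out was absorbance at 490 nm.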
# THP-1 [2] = experiment: Cytotoxicity against human THP1 cells assessed as cell viability at 25 ug/ml incubated for 24 hrs by MTS assay; assay type: functional; conditions: THP-1, 24 h, read-out: Activity; outline: as §1
# THP-1 [3] = experiment: Cytotoxicity against human THP1 cells assessed as cell viability at 50 ug/ml incubated for 24 hrs by MTS assay; assay type: functional; conditions: THP-1, 24 h, read-out: Activity; outline: as §1
# [4] = Cytotoxicity against human HCT8 cells assessed as cell viability at 12.5 ug/ml incubated for 24 hrs by MTS assay; assay type: functional; conditions: HCT-8, 24 h, read-out: Activity; outline: as §1
# [5] = Cytotoxicity against human HCT8 cells assessed as cell viability at 25 ug/ml incubated for 24 hrs by MTS assay; assay type: functional; conditions: HCT-8, 24 h, read-out: Activity; outline: as §1
# [6] = Cytotoxicity against human HCT8 cells assessed as cell viability at 50 ug/ml incubated for 24 hrs by MTS assay; assay type: functional; conditions: HCT-8, 24 h, read-out: Activity; outline: as §1
# [7] = Cytotoxicity against human Hep2 cells assessed as cell viability at 12.5 ug/ml incubated for 24 hrs by MTS assay; assay type: functional; conditions: HEp-2, 24 h, read-out: Activity; outline: as §1
# [8] = Cytotoxicity against human Hep2 cells assessed as cell viability at 25 ug/ml incubated for 24 hrs by MTS assay; assay type: functional; conditions: HEp-2, 24 h, read-out: Activity; outline: as §1
# [9] = Cytotoxicity against human Hep2 cells assessed as cell viability at 50 ug/ml incubated for 24 hrs by MTS assay; assay type: functional; conditions: HEp-2, 24 h, read-out: Activity; outline: as §1
# HCT-8 [10] = experiment: Induction of apoptosis in human HCT8 cells assessed necrosis level at 50 ug/ml incubated for 24 hrs by annexin V-FITC and propidium iodide staining based flow cytometry (reference value: 1.12%); assay type: functional
# HCT-8 [11] = experiment: Induction of apoptosis in human HCT8 cells assessed early apoptosis level at 50 ug/ml incubated for 24 hrs by annexin V-FITC and propidium iodide staining based flow cytometry (reference value: 0.75%); assay type: functional
# HCT-8 [12] = experiment: Induction of apoptosis in human HCT8 cells assessed late apoptosis level at 50 ug/ml incubated for 24 hrs by annexin V-FITC and propidium iodide staining based flow cytometry (reference value: 4.8%); assay type: functional
# HCT-8 [13] = experiment: Induction of apoptosis in human HCT8 cells assessed viable cells level at 50 ug/ml incubated for 24 hrs by annexin V-FITC and propidium iodide staining based flow cytometry (reference value: 93.3%); assay type: functional
# HEp-2 [14] = experiment: Induction of cell cycle arrest in human Hep2 cells assessed accumulation at G2/M phase incubated for 24 hrs by propidium iodide staining based flow cytometry; assay type: functional
# HEp-2 [15] = experiment: Induction of cell cycle arrest in human Hep2 cells assessed accumulation at G0/G1 phase at 10 ug/ml incubated for 24 hrs by propidium iodide staining based flow cytometry (reference value: 74.51%); assay type: functional
# HEp-2 [16] = experiment: Induction of cell cycle arrest in human Hep2 cells assessed accumulation at G0/G1 phase at 50 ug/ml incubated for 24 hrs by propidium iodide staining based flow cytometry (reference value: 74.51%); assay type: functional
# HEp-2 [17] = experiment: Induction of cell cycle arrest in human Hep2 cells assessed accumulation at S phase at 10 ug/ml incubated for 24 hrs by propidium iodide staining based flow cytometry (reference value: 21.06%); assay type: functional
# HEp-2 [18] = experiment: Induction of cell cycle arrest in human Hep2 cells assessed accumulation at S phase at 50 ug/ml incubated for 24 hrs by propidium iodide staining based flow cytometry (reference value: 21.06%); assay type: functional
# HEp-2 [19] = experiment: Induction of cell cycle arrest in human Hep2 cells assessed accumulation at G2/M phase at 10 ug/ml incubated for 24 hrs by propidium iodide staining based flow cytometry (reference value: 7.82%); assay type: functional
# HEp-2 [20] = experiment: Induction of cell cycle arrest in human Hep2 cells assessed accumulation at G2/M phase at 50 ug/ml incubated for 24 hrs by propidium iodide staining based flow cytometry (reference value: 7.82%); assay type: functional
# [21] = Reduction in PRKAA1 gene expression in human Hep2 cells at 10 ug/ml incubated for 24 hrs by real-time PCR method; assay type: functional, cell-based; conditions: HEp-2
# Outline: (§2)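 HEp-2 cells were treated 24 h at 10 or 50 µg/mL. Total RNA was extracted with Trizol, and 2 µg was reverse-transcribed. 50 ng cDNA went into TaqMan real-time PCR with beta-actin as endogenous control. Relative expression was calculated by the ∆∆CT method. Each experiment was run three times.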
# [22] = Reduction in PRKAA1 gene expression in human Hep2 cells at 50 ug/ml incubated for 24 hrs by real-time PCR method; assay type: functional, cell-based; conditions: HEp-2; outline: as §2
# [23] = Reduction in PRKAA2 gene expression in human Hep2 cells at 10 ug/ml incubated for 24 hrs by real-time PCR method; assay type: functional, cell-based; conditions: HEp-2; outline: as §2
# [24] = Reduction in PRKAA2 gene expression in human Hep2 cells at 50 ug/ml incubated for 24 hrs by real-time PCR method; assay type: functional, cell-based; conditions: HEp-2; outline: as §2
# HEp-2 [25] = experiment: Increase in cyclin B gene expression in human Hep2 cells at 50 ug/ml incubated for 24 hrs by real-time PCR method; assay type: functional, cell-based; outline: as §2
# HEp-2 [26] = experiment: Increase in cyclin B gene expression in human Hep2 cells at 10 ug/ml incubated for 24 hrs by real-time PCR method; assay type: functional, cell-based; outline: as §2
# HEp-2 [27] = experiment: Increase in TRAIL-R2 protein expression in human Hep2 cells at 50 ug/ml incubated for 24 hrs by protein array method; assay type: functional, cell-based
# HEp-2 [28] = experiment: Increase in TRAIL-R1 protein expression in human Hep2 cells at 50 ug/ml incubated for 24 hrs by protein array method; assay type: functional, cell-based
# HEp-2 [29] = experiment: Increase in FADD protein expression in human Hep2 cells at 50 ug/ml incubated for 24 hrs by protein array method; assay type: functional, cell-based
# HEp-2 [30] = experiment: Increase in Fas/TNFRSF6 protein expression in human Hep2 cells at 50 ug/ml incubated for 24 hrs by protein array method; assay type: functional, cell-based
# HEp-2 [31] = experiment: Increase in caspase-8 levels in human Hep2 cells at 50 ug/ml incubated for 24 hrs by protein array method; assay type: functional, cell-based
# HEp-2 [32] = experiment: Reduction in pro-caspase-3 levels in human Hep2 cells at 50 ug/ml incubated for 24 hrs by protein array method; assay type: functional, cell-based
# HEp-2 [33] = experiment: Increase in cleaved-caspase-3 levels in human Hep2 cells at 50 ug/ml incubated for 24 hrs by protein array method; assay type: functional, cell-based
# HEp-2 [34] = experiment: Reduction in XIAP levels in human Hep2 cells at 50 ug/ml incubated for 24 hrs by protein array method; assay type: functional, cell-based
# HEp-2 [35] = experiment: Reduction in c-IAP1 levels in human Hep2 cells at 50 ug/ml incubated for 24 hrs by protein array method; assay type: functional, cell-based
# HEp-2 [36] = experiment: Reduction in c-IAP2 levels in human Hep2 cells at 50 ug/ml incubated for 24 hrs by protein array method; assay type: functional, cell-based
# HEp-2 [37] = experiment: Reduction in livin protein levels in human Hep2 cells at 50 ug/ml incubated for 24 hrs by protein array method; assay type: functional, cell-based
# HEp-2 [38] = experiment: Reduction in survivin protein levels in human Hep2 cells at 50 ug/ml incubated for 24 hrs by protein array method; assay type: functional, cell-based
# HEp-2 [39] = experiment: Reduction in HSP27 protein levels in human Hep2 cells at 50 ug/ml incubated for 24 hrs by protein array method; assay type: functional, cell-based
# HEp-2 [40] = experiment: Reduction in HSP70 protein levels in human Hep2 cells at 50 ug/ml incubated for 24 hrs by protein array method; assay type: functional, cell-based
# HEp-2 [41] = experiment: Induction of apoptosis in human Hep2 cells assessed as increase in p53 S15/S46/S392 phosphorylation level at 50 ug/ml incubated for 24 hrs by protein array method; assay type: functional, cell-based
# HEp-2 [42] = experiment: Increase in PRKAA1 gene expression in human Hep2 cells at 50 ug/ml incubated for 24 hrs by real-time PCR method; assay type: functional, cell-based; outline: as §2
# HEp-2 [43] = experiment: Increase in PRKAA2 gene expression in human Hep2 cells at 50 ug/ml incubated for 24 hrs by real-time PCR method; assay type: functional, cell-based; outline: as §2
compound,measurement,setting,value
Cn1cc(C(=O)NC(=S)Nc2ccccc2Br)cn1,viability at 12.5 µg/mL,THP-1 [1],98%
same,viability at 25 µg/mL,THP-1 [2],59.4%
same,viability at 50 µg/mL,THP-1 [3],31.9%
same,viability at 12.5 µg/mL,[4],100%
same,viability at 25 µg/mL,[5],100%
same,viability at 50 µg/mL,[6],91.5%
same,viability at 12.5 µg/mL,[7],100%
same,viability at 25 µg/mL,[8],100%
same,viability at 50 µg/mL,[9],80%
same,Activity,HCT-8 [10],1.87%
same,Activity,HCT-8 [11],1.23%
same,Activity,HCT-8 [12],5.41%
same,Activity,HCT-8 [13],91.5%
same,Activity,HEp-2 [14],Dose-dependent effect
same,Activity,HEp-2 [15],74.41%
same,Activity,HEp-2 [16],70.17%
same,Activity,HEp-2 [17],19.09%
same,Activity,HEp-2 [18],21.87%
same,Activity,HEp-2 [19],10.28%
same,Activity,HEp-2 [20],15.93%
same,Activity,[21],inactive
same,Activity,[22],inactive
same,Activity,[23],inactive
same,Activity,[24],inactive
same,Activity,HEp-2 [25],Active
same,Activity,HEp-2 [26],Active
Cn1cc(C(=O)NC(=S)Nc2cccc(Br)c2)cn1,viability at 12.5 µg/mL,THP-1 [1],77%
same,viability at 25 µg/mL,THP-1 [2],55.8%
same,viability at 50 µg/mL,THP-1 [3],32%
same,viability at 12.5 µg/mL,[4],94%
same,viability at 25 µg/mL,[5],89.8%
same,viability at 50 µg/mL,[6],78.2%
same,viability at 12.5 µg/mL,[7],100%
same,viability at 25 µg/mL,[8],82%
same,viability at 50 µg/mL,[9],70%
same,Activity,HCT-8 [10],7.58%
same,Activity,HCT-8 [11],7.07%
same,Activity,HCT-8 [12],7.11%
same,Activity,HCT-8 [13],78.2%
same,Activity,HEp-2 [27],Active
same,Activity,HEp-2 [28],Active
same,Activity,HEp-2 [29],Active
same,Activity,HEp-2 [30],Active
same,Activity,HEp-2 [31],Active
same,Activity,HEp-2 [32],Active
same,Activity,HEp-2 [33],Active
same,Activity,HEp-2 [34],Active
same,Activity,HEp-2 [35],Active
same,Activity,HEp-2 [36],Active
same,Activity,HEp-2 [37],Active
same,Activity,HEp-2 [38],Active
same,Activity,HEp-2 [39],Active
same,Activity,HEp-2 [40],Active
same,Activity,HEp-2 [41],Active
same,Activity,HEp-2 [14],Dose-dependent effect
same,Activity,HEp-2 [15],66.12%
same,Activity,HEp-2 [16],15.4%
same,Activity,HEp-2 [17],20.85%
same,Activity,HEp-2 [18],34.7%
same,Activity,HEp-2 [19],18.43%
same,Activity,HEp-2 [20],52.33%
same,Activity,[21],Active
same,Activity,[23],Active
same,Activity,HEp-2 [42],Active
same,Activity,HEp-2 [43],Active
same,Activity,HEp-2 [25],Active
same,Activity,HEp-2 [26],Active
